Measured values as given in ChEMBL document CHEMBL4177684, “Design, synthesis, and biological evaluation of hydantoin bridged analogues of combretastatin A-4 as potential anticancer agents” (Bioorg Med Chem, 2017).

Legend:
Type in all cases: functional, cell-based
[1] = test system: HeLa; test: Antiproliferative activity against human HeLa cells by MTT assay
Procedure, shortened: (§1)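 Growth inhibition rate calculated per compound. IC₅₀ derived by curve fitting.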

[2] = test system: A2780; test: Antiproliferative activity against human A2780 cells by MTT assay; procedure, shortened: as §1
[3] = test system: MDA-MB-231; test: Antiproliferative activity against human MDA-MB-231 cells by MTT assay; procedure, shortened: as §1
[4] = test system: HCT-116; test: Antiproliferative activity against human HCT116 cells by MTT assay; procedure, shortened: as §1

Compound	IC50 [1] [µM]	IC50 [2] [µM]	IC50 [3] [nM]	IC50 [4] [nM]
COc1cc(C2C(=O)NC(=O)N2c2cccc(O)c2)cc(OC)c1OC (configuration not stated)	> 50	> 50		
COc1ccc(N2C(=O)NC(=O)C2c2cc(OC)c(OC)c(OC)c2)cc1OS(=O)(=O)F (configuration not stated)	6.76	4.52		
COc1cc(C2C(=O)NC(=O)N2c2ccc3[nH]ccc3c2)cc(OC)c1OC (configuration not stated)	> 50	8.41		
COc1cc(C2C(=O)NC(=O)N2c2cc(OC)c(OC)c(OC)c2)cc(OC)c1OC (configuration not stated)	> 50	> 50		
COc1cc(C2C(=O)NC(=O)N2c2ccc3ncccc3c2)cc(OC)c1OC (configuration not stated)	> 50	> 50		
COc1cc(C2C(=O)NC(=O)N2c2ccccc2)cc(OC)c1OC (configuration not stated)	> 50	> 50		
COc1ccc(C2C(=O)NC(=O)N2c2cc(OC)c(OC)c(OC)c2)cc1 (configuration not stated)	> 50	> 50		
COc1ccc(C2C(=O)NC(=O)N2c2cc(OC)c(OC)c(OC)c2)cc1O (configuration not stated)	> 50	> 50		
COc1cc(C2C(=O)NC(=O)N2c2ccc(C)c([N+](=O)[O-])c2)cc(OC)c1OC (configuration not stated)	5.45	2.89		

Next, values leading:

IC50 [1] [µM]	IC50 [2] [µM]	IC50 [3] [nM]	IC50 [4] [nM]	Compound
0.363	0.533	493	307	COc1cc(C2C(=O)N(C)C(=O)N2c2ccc(C)c(C)c2)cc(OC)c1OC (configuration not stated)
> 50	> 50			COc1ccc(N2C(=S)NC(=O)C2c2cc(OC)c(OC)c(OC)c2)cc1O (configuration not stated)
0.771	0.745	727	630	COc1ccc(N2C(=O)NC(=O)C2c2cc(OC)c(OC)c(OC)c2)cc1F (configuration not stated)
0.62	0.627	835	475	COc1cc(C2C(=O)NC(=O)N2c2ccc(C)c(C)c2)cc(OC)c1OC (configuration not stated)
4.74	9.71			COc1ccc(N2C(=O)NC(=O)C2c2cc(OC)c(OC)c(OC)c2)cc1[N+](=O)[O-] (configuration not stated)
0.665	0.815	768	945	COc1ccc(N2C(=O)NC(=O)C2c2cc(OC)c(OC)c(OC)c2)cc1O (configuration not stated)
0.516	0.555	452	527	COc1ccc(N2C(=O)N(C)C(=O)C2c2cc(OC)c(OC)c(OC)c2)cc1F (configuration not stated)
